# Screening data deposited in PubChem by The Scripps Research Institute Molecular Screening Center.
# OX1R antag-1 = human HCRTR1 antagonism; 330,000 compounds, 0.43% hits; CHO/OX1R cells, Fluo-8 calcium fluorescence, orexin A; AID 434989; inhibition, % at 5 µM; O43613;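 active means inhibition above its plate's threshold, mean inhibition of all tested compounds on the plate plus 3 SD, cut at about 37% in these data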;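 further: 0% = orexin A challenge wells and 100% = SB-334867-A antagonist wells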
# Target sequence (O43613 whole entry, looked up): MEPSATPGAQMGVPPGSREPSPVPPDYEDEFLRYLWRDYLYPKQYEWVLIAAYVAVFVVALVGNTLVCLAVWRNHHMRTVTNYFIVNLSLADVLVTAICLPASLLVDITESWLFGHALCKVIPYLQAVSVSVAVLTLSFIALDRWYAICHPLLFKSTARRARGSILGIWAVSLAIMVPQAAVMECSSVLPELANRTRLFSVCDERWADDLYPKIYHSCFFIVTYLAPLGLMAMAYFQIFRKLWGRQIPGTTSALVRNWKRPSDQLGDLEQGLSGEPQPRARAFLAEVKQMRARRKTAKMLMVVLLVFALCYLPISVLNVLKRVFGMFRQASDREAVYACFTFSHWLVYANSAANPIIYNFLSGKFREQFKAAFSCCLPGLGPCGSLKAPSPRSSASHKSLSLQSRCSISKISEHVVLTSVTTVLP
# OX1R antag-2 = antagonists of human orexin 1 receptor (OX1R) | inhibition, % at 6.6 µM | AID 485270 | OX1R-expressing cells, FRET antagonist read-out | 330,000 compounds, 1.8% hits; in the data active means inhibition mostly above about 38%, no sharp cut-off; inactive means mostly below about 40%;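 further: 0% = agonist challenge alone and 100% = reference antagonist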
# CHO parental Ca = counter-screen: ATP calcium response change in parental CHO cells | inhibition, % at 5.6 µM | 330,000 compounds, 0.63% hits | parental CHO-K1, ATP-induced calcium, Fluo-8 fluorescence | AID 463079;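 active means inhibition above that plate's mean sample inhibition plus 3 SD, cut at about 26% in these data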;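 further: 0% = ATP-challenged DMSO wells and 100% = DMSO wells without ATP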
#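 Assay system: untransfected parental CHO cell line. Also added: ATP agonist challenge. Dosing: one dose, 5.6 µM nominal. Measured by: Fluo-8 fluorescence. Read-out: % inhibition. Benchmarks: ATP wells versus no-ATP DMSO wells. Repeats: no replicates.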
# GPR7 antag = blocks human GPR7 receptor signaling | P48145 | GPR7-expressing cells, fluorescence antagonist assay | inhibition, % at 4.4 µM | 290,000 compounds, 1.1% hits; in the data active means inhibition above about 16%, passing the limit was not always enough;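 further: cells stimulated with the agonist NPW; 0% = agonist with vehicle and 100% = vehicle without agonist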
# TAAR1 antag = antagonists of human TAAR1. 360,000 compounds, 1.5% hits. Q96RJ0. CHO RD-HGA16 TAAR1, Fluo-8 calcium fluorescence, antagonist. inhibition, % at 3 µM;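 active means inhibition above a per-plate cutoff, the mean inhibition of test compounds on that plate plus 3 SD, cut at about 49% in these data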;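 further: 0% = DMSO plus EC80 beta-PEA response and 100% = DMSO alone without agonist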
#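 Material: CHO RD-HGA16 cells bearing hTAAR1; compound dosing: one-point dosing, 3 µM nominal final; schedule: dye loading 75 min at 37 °C, then 30 min room temperature; measured by: calcium fluorescence with Fluo-8; control set: vehicle and agonist controls; replication: n of 1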
# TAAR1 ag = human TAAR1 agonism. Q96RJ0. CHO RD-HGA16 TAAR1, Fluo-8 calcium fluorescence; vehicle wells 0%, saturating PEA agonist 100%. activation, % at 3 µM. 360,000 compounds, 0.99% hits;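 active means activation above the mean activation of all test compounds in the run plus 3 SD, cut at about 38% in these data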
#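 Test system: RD-HGA16 (CHO) cells co-expressing Gα16 and hTAAR1; dosing: one-point dosing at 3 µM (nominal); timing: 17-24 h seeding, 75 min 37 °C dye, 30 min RT; signal: kinetic Fluo-8 calcium fluorescence; read-out basis: % activation relative to PEA EC100 response; controls: DMSO and PEA EC100; replicates: n 1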
# * hit, by the source's call; . = no result given. Sampled rows, rich in hits. Any-hit rate of the full collection: about 4.6%.
SMILES,OX1R antag-1,OX1R antag-2,CHO parental Ca,GPR7 antag,TAAR1 antag,TAAR1 ag
COc1ccc(NC(=O)c2cc(-c3ccccc3OC)on2)cc1,-1,45*,-18,10,18,7
C=CCn1c(SCC(=O)NC(=O)NC2CCCC2)nnc1C1CCCCC1,-22,13,-15,-7,-15,8
S=C(NCc1ccccc1)NCc1cccc(Cl)c1,.,.,.,-10,-10,2
O=C(COC(=O)c1ccc(Br)o1)NCCNC(=O)COC(=O)c1ccc(Br)o1,-23,21,-6,.,-13,6
CC(C)C(c1nnnn1Cc1ccco1)N1CCN(c2nc3ccccc3s2)CC1 (stereo unspecified),-9,11,3,-3,55*,16
O=C(NC(=S)N1CCCCC1)c1csc([N+](=O)[O-])c1,-16,37*,-1,-15,-11,2
COc1ccc(NC(=O)CSc2ccccc2)c([N+](=O)[O-])c1,-35,9,-10,-8,-8,1
O=C(CN1CCOc2ccccc21)NC1CCN(Cc2ccccc2)CC1,-19,26,-6,1,-7,-1
O=S(=O)(Nc1nnc(-c2ccccc2)s1)c1ccc(Cl)cc1,-17,71,-1,-14,-1,0
COc1ccccc1CCNC(=O)C(=O)NCC1OCCN1S(=O)(=O)c1cc(F)ccc1F (stereo unspecified),-10,0,-14,-4,-2,38*
CCOC(=O)c1[nH]c(C)c(CN(C(C)=O)c2ccc(OCC)cc2)c1C,-23,9,-13,22*,5,5
O=S(=O)(NCc1csc(-c2ccccc2)n1)c1ccc(Cl)s1,-2,27,3,9,-13,-1
COc1cc(NS(=O)(=O)c2ccc(C)cc2)c2ncccc2c1,8,24,23,-14,0,5
Cc1cc(-c2csc(N)n2)c(C)n1CCC(C)C,-14,15,-15,-6,-11,2
Nc1[nH]n(-c2ccccc2)c(=O)c1N=Nc1ccc2ncsc2c1,-3,53*,-12,-10,27,6
O=C(O)c1ccccc1C(=O)Nc1ccc(-n2ccc(C(F)(F)F)n2)cc1,3,12,-14,-14,-8,16
CC(=O)c1cc(N2CCC(C(=O)O)CC2)ccc1[N+](=O)[O-],-10,67*,-18,-19,0,9
Cc1nc(Cl)c(C(=O)NC(=O)Nc2cccc(C(F)(F)F)c2)c(C)c1[N+](=O)[O-],7,41,19,-13,29,42*
CCOC(=O)c1nn(-c2sc(C(=O)OC)c(C)c2C(=O)OC)cc1O,-5,4,-4,19*,5,12
Cn1c(O)c(C2=c3ccccc3=NC2=O)sc1=Nc1ccc(Cl)cc1,-27,9,-17,1,-18,4
Cc1ccc(NC(=O)CCn2cnc3ccccc3c2=O)cc1Cl,-27,16,-7,0,23,40*
CCCC(=O)N1CCN(Cc2nc3cc([N+](=O)[O-])ccc3n2C)CC1,-13,19,-8,-3,-2,-2
CSCCC(NC(=O)COc1ccccc1)C(=O)N(C)Cc1c(F)cccc1Cl (stereo unspecified),.,.,.,.,52*,10
CC1(c2nnc(-c3ccncc3)o2)CC(c2ccc([N+](=O)[O-])cc2)=NO1 (stereo unspecified),.,.,.,.,7,5
c1ccc2sc(C3CCN(Cc4nnnn4Cc4ccc5c(c4)OCO5)CC3)nc2c1,-13,22,-10,-9,15,6
SMILES,OX1R antag-1,OX1R antag-2,CHO parental Ca,GPR7 antag,TAAR1 antag,TAAR1 ag
Cc1ccc(S(=O)(=O)Nc2nc(-c3ccccc3)cs2)cc1,-8,8,18,-16,-23,2
COC(=O)[C@@H]1C[C@H]2CC[C@H](O)C[C@H]2N1Cc1ccc(C(C)(C)C)cc1,-6,34,-10,.,3,0
N#C/C(=C/c1ccc(Sc2nc3ccccc3[nH]2)o1)c1ccccc1F,18,53*,-6,-10,31,7
O=C(NCCS(=O)(=O)NCc1ccco1)c1ccccc1,-9,23,24,.,-33,6
O=[N+]([O-])c1ccc(CSc2ccccn2)cc1,-5,2,-6,2,4,-1
Cc1c(NC(=S)SCc2ccccc2)c(=O)n(-c2ccccc2)n1C,-10,15,-10,-4,4,2
CN(C)c1ccc(/C=C/c2nc3ccccc3c(=O)n2-c2ccc(C(=O)O)cc2)cc1,83*,14,64*,17,39,33
Cc1nnc(N2C(=O)c3cccc4cccc(c34)C2=O)s1,-5,59*,9,1,2,6
O=C1C2CC=CCC2C(=O)N1c1ccc(N2CCN(c3ccccn3)CC2)c([N+](=O)[O-])c1 (stereo unspecified),27,42,46*,2,13,9
CCC(C(=O)Nc1cccnc1)c1ccccc1 (stereo unspecified),-6,8,-7,1,-16,4
O=C(NCc1cccc(Cl)c1)c1cccc2c(-c3cccnc3)coc12,.,.,.,.,55*,6
O=C(CCS(=O)(=O)c1ccccc1)Nc1cccc(-c2nc3ccccc3s2)c1,6,55*,-5,1,60*,19
O=C(Nc1nnc(-c2ccccc2)s1)c1ccccc1O,-1,23,-3,-21,-14,31
COc1ccc(-c2nnc(-c3ccccc3O)o2)cc1,-16,14,-9,-3,-8,2
Cc1ccc(C)c(NC(=O)c2cc(C)nc3ccccc23)c1,-16,17,67*,-3,3,2
COc1ccc(N2CCN(C(=O)CCCCCn3c(=S)[nH]c4ccc(N5CCOCC5)cc4c3=O)CC2)cc1,.,.,.,.,56*,9
